The source made the active and inactive calls. The rule behind the calls is not given here.
Each compound was assayed against T1, Guanine nucleotide-binding protein G(q) subunit alpha (Homo sapiens) (UniProt P50148) (assay: Inhibition of Galpha-q in human HEK293 cells harbouring PL3alpha mutant assessed as reduction in CCh-induced IP1 accumulation preincubated for 2 hrs followed by CCh stimulation and measured after 35 mins by time resolved fluorescence assay). Conditions: not given.
T1 sequence (whole entry): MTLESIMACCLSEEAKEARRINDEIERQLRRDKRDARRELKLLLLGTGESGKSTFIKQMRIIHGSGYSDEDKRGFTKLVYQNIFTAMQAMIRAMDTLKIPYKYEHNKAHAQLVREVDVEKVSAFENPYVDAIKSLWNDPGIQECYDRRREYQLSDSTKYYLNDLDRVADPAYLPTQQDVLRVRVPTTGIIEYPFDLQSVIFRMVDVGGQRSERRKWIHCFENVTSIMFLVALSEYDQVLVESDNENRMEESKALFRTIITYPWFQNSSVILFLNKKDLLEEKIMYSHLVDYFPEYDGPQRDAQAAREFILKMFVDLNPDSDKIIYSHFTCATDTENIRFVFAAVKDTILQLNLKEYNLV
Assay type: cell-based

| SMILES | inhibition |
| --- | --- |
| O=C1Cn2cc(-c3ccccc3)nc2CN1 | Active |
| O=C1CCn2cc(-c3ccccc3)nc2CN1 | Active |

Each compound was assayed on HEK293 (assay: Cytotoxicity against human HEK293 cells assessed as reduction in cell viability at 100 uM incubated for 22 hrs by CellTiter-BlueTM cell viability assay). Conditions: hek293, 22 h.
Assay type: cell-based
Method in brief: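 HEK293 cells were seeded at 25,000 per well on poly-D-lysine and grown overnight, then exposed to compound for 22 h. CellTiter-Blue reagent was added for a further 2 h, and resorufin fluorescence was read at excitation 560 nm and emission 590 nm.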

| SMILES | Activity |
| --- | --- |
| N[C@@H](CS)C(=O)N1CCNC(=O)C1 | Non-Toxic |
| O=C1Cn2cc(-c3ccccc3)nc2CN1 | Non-Toxic |
| N[C@@H](CS)C(=O)N1CCNC(=O)[C@@H]1CC1CCCCC1 | Non-Toxic |
| N[C@@H](CS)C(=O)N1CCn2cc(-c3ccccc3)nc2[C@@H]1CC1CCCCC1 | Toxic |
| O=C1Cn2cc(-c3ccccc3)nc2[C@H](CC2CCCCC2)N1 | Non-Toxic |
| O=C1Cn2cc(-c3ccccc3)nc2CCN1 | Non-Toxic |
| O=C1CCn2cc(-c3ccccc3)nc2CN1 | Non-Toxic |
| O=C1CCn2cc(-c3ccccc3)nc2[C@H](CC2CCCCC2)N1 | Non-Toxic |
| O=C1Cn2cc(-c3ccccc3)nc2[C@H](CC2CCCCC2)CN1 | Non-Toxic |

These compounds were tested against T1, Guanine nucleotide-binding protein G(q) subunit alpha (Homo sapiens) (assay: Inhibition of Galpha-q in human HEK293 cells assessed as reduction in CCh-induced IP1 accumulation at 100 uM preincubated for 2 hrs followed by CCh stimulation and measured after 35 mins by time resolved fluorescence assay). Conditions: not given.
Assay type: cell-based
Method in brief: (§1)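 HEK293 wt cells were grown in DMEM with 10% FBS and penicillin/streptomycin at 37 °C and 5% CO2. Cells were plated at 60,000 per well and pre-incubated 15 min at 37 °C. Compound was added in stimulation buffer for 2 h at 37 °C, followed by buffer containing 100 µM carbachol (concentration in the added buffer) for 35 min. IP1 was read by HTRF (620/665 nm ratio).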

| SMILES | inhibition |
| --- | --- |
| N[C@@H](CS)C(=O)N1CCNC(=O)C1 | inactive |
| O=C1Cn2cc(-c3ccccc3)nc2CN1 | inactive |
| N[C@@H](CS)C(=O)N1CCNC(=O)[C@@H]1CC1CCCCC1 | inactive |
| N[C@@H](CS)C(=O)N1CCn2cc(-c3ccccc3)nc2[C@@H]1CC1CCCCC1 | Active |
| O=C1Cn2cc(-c3ccccc3)nc2[C@H](CC2CCCCC2)N1 | inactive |
| O=C1Cn2cc(-c3ccccc3)nc2CCN1 | inactive |
| O=C1CCn2cc(-c3ccccc3)nc2CN1 | inactive |
| O=C1CCn2cc(-c3ccccc3)nc2[C@H](CC2CCCCC2)N1 | inactive |
| O=C1Cn2cc(-c3ccccc3)nc2[C@H](CC2CCCCC2)CN1 | inactive |

Each compound was assayed against T1, Guanine nucleotide-binding protein G(q) subunit alpha (Homo sapiens) (assay: Inhibition of Galpha-q in human HEK293 cells assessed as reduction in CCh-induced IP1 accumulation preincubated for 2 hrs followed by CCh stimulation and measured after 35 mins by time resolved fluorescence assay). Conditions: not given.
Assay type: cell-based
Method in brief: as §1

| SMILES | inhibition |
| --- | --- |
| O=C1Cn2cc(-c3ccccc3)nc2CN1 | Dose-dependent effect |
| O=C1CCn2cc(-c3ccccc3)nc2CN1 | Dose-dependent effect |

Reference: ChEMBL document CHEMBL4334433, “BIM-46174 fragments as potential ligands of G proteins” (Medchemcomm, 2019)
